TRPC6 inhibitor = mouse TRPC6 channel inhibitors, primary screen, cell-based, HEK293, membrane potential dye; 310,000 tested, 1.1% active; Short transient receptor potential channel 6 (Mus musculus), Q61143; ACh-evoked depolarization; stronger effect = lower value; B-score at 10 µM;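 active = B-score under library mean minus 3 SD, initial fluorescence not abnormally high, positive integrated signal ratio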;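 note: B-score derived from integrated fluorescence ratio over the kinetic read; more negative B-score means stronger inhibition of depolarization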
Target sequence (Q61143 whole entry, looked up): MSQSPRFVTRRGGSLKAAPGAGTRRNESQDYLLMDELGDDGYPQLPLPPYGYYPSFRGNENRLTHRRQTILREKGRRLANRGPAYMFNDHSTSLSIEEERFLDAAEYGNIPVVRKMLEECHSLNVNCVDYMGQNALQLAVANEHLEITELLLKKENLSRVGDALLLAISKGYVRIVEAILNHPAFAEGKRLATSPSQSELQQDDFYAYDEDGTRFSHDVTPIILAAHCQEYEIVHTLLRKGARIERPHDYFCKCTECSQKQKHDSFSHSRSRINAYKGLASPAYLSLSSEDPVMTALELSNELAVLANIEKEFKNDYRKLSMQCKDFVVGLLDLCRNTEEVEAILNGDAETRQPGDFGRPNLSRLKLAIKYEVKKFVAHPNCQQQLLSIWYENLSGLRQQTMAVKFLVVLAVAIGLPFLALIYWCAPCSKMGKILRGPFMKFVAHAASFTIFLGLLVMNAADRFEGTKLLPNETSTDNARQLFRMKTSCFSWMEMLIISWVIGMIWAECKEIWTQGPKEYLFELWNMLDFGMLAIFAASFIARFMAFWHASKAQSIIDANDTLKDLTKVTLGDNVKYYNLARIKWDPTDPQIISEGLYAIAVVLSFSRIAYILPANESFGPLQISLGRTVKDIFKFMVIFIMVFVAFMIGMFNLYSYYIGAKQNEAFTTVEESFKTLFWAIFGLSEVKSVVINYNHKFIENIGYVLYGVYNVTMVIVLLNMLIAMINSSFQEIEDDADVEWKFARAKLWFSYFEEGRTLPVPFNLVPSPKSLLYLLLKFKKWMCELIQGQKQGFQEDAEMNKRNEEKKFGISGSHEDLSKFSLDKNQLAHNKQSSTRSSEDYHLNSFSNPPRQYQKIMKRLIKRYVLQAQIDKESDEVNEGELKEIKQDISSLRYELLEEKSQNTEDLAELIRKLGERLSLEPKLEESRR
TRPC4 block = inhibitors of mouse TRPC4 channel, primary screen, Fluo4 calcium, HEK293 TRPC4beta/mu-opioid cells. B-score at 10 µM. 300,000 tested, 0.39% active. DAMGO-evoked Fluo4 calcium flux; stronger effect = lower value;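 active = B-score over 3 SD under the library average, no early fluorescence shift, positive overall ratio signal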
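Assay system: TRPC4beta/mu-opioid receptor HEK293 cell line; compound dosing: single concentration per test compound; detection: Fluo4 Ca2+ flux fluorescence; evaluation: per-well B score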
TRPC4 potent = positive allosteric modulators of TRPC4, primary screen, cell-based, mouse TRPC4beta, HEK293 mu-opioid, Fluo-4 calcium; Short transient receptor potential channel 4 (Mus musculus), Q9QUQ5; DAMGO EC20, Fluo-4 Ca2+ flux; stronger effect = higher value; B-score at 10 µM; 310,000 tested, 0.42% active; AID 2227, 2009;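 active = B-score of calcium response area above 5 SD of library B-scores, with initial fluorescence ratio within 5 SD of library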;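 note: B-score of integrated fluorescence ratio over time as area under calcium response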
TRPC6 act = mouse TRPC6 channel activators, primary screen, cell-based, HEK293, membrane potential dye. 310,000 tested, 0.13% active. HEK293-TRPC6 membrane potential dye fluorescence; stronger effect = higher value. B-score at 10 µM. Short transient receptor potential channel 6 (Mus musculus), Q61143;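 active = B-score of the integrated fluorescence ratio above library mean plus 3 SD, and starting fluorescence ratio within library mean plus 5 SD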;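 note: higher score means more depolarization so channel activation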
TRPC4 agonist = activators of mouse TRPC4 channel, primary screen, Fluo4 calcium, HEK293 TRPC4beta/mu-opioid cells; Short transient receptor potential channel 4 (Mus musculus), Q9QUQ5; Fluo4 calcium fluorescence; stronger effect = higher value; B-score at 10 µM; 310,000 tested, 0.49% active;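 active = B-score above 5 SD of library B-scores, and initial fluorescence ratio not above library mean plus 5 SD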;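 note: positive B-score marks a calcium rise read as TRPC4 activation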
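System – HEK293 cells stably co-expressing mouse TRPC4beta and mu-opioid receptor · Signal – Fluo4 calcium-sensitive dye fluorescence, kinetic, 1 Hz baseline · Benchmarks – buffer (low) and maximal DAMGO (high) · Read-out – B score of integrated fluorescence ratio per well · Incubation – dye loading 45 min room temperature, 110 s kinetic read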
TRPC4 sel inh 2 = second selectivity test of TRPC6 inhibitors: effect on mouse TRPC4 | shares compounds with TRPC6 inhibitor | AID 2776 | inhibition, % at 10 µM | HEK293 TRPC4/MOR, membrane potential dye fluorescence; channel activated by saturating DAMGO dose | 920 tested, 42% active;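 active = compounds whose fluorescence signal differed from control wells by over 3 SD, either direction, in both duplicate plates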
TRPC4 spec = mouse TRPC4 modulation by TRPC6 hits, confirmation, selectivity assay for TRPC6 inhibitor project, cell-based, HEK293 TRPC4/mu-opioid, membrane potential dye; AID 2777, 2010; membrane potential fluorescence; 920 tested, 61% active; shares compounds with TRPC6 inhibitor; activity change, negative = inhibition, % at 10 µM;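 active = rise or fall in signal beyond 3 SD of buffer-only wells in both replicate plates, either sign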;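 note: integrated kinetic ratio of fluorescence range over baseline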
HEK293 MPD ctr 2-1 = nonspecific membrane potential effects, parental HEK293, confirmation, counter-screen for TRPC6 inhibitor project, cell-based, second counter screen. AID 2779, 2010. 920 tested, 31% active. signal change vs control, % at 10 µM. parental HEK293 membrane potential dye fluorescence; maximal acetylcholine challenge after compound addition. shares compounds with TRPC6 inhibitor;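 active = membrane potential signal moving either way by over 3 SD of the maximum-effect control, in both duplicate plates, meaning non-specific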
HEK293 MPD ctr-1 = membrane potential modulation in parental HEK293, confirmation, counter-screen for TRPC6 inhibitor project, cell-based; shares compounds with TRPC6 inhibitor; parental HEK293 membrane potential dye fluorescence; membrane potential signal change, % at 10 µM; 920 tested, 60% active;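 active = membrane potential signal shifting up or down by more than 3 SD of buffer-only wells, on both duplicate plates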
HEK293 MPD ctr-2 = parental HEK293 membrane potential modulation, confirmation, counter-screen for TRPC6 modulator project, cell-based | shares compounds with TRPC6 inhibitor | membrane potential dye fluorescence | membrane potential signal change, % at 10 µM | 2,400 tested, 51% active | AID 488924, 2010;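 active = membrane potential signal moves up or down beyond 5 SD from buffer-only wells, on both duplicate plates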
HEK293 MPD ctr 2-2 = second counter-screen for TRPC6 modulators: effect in parental HEK293 cells. 2,400 tested, 14% active. AID 488926. membrane potential dye fluorescence; after compound, maximal acetylcholine stimulation. inhibition, % at 10 µM. shares compounds with TRPC6 inhibitor;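 active = membrane potential signal drops by more than 5 SD from the mean control signal, in both duplicate plates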;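 note: plate controls were acetylcholine ECmax control wells for no effect and buffer only wells for full effect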
TRPC4/MOR mod = TRPC4 modulation by TRPC6 hit compounds, confirmation, selectivity assay for TRPC6 modulator project, cell-based, HEK293 TRPC4/mu-opioid, membrane potential dye, mouse; membrane potential fluorescence; shares compounds with TRPC6 inhibitor; percent change from control (negative = decrease, positive = increase), % at 10 µM; 2,400 tested, 69% active;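 active = membrane potential signal moved up or down beyond 5 SD of buffer control wells, in both duplicate plates, actives on both sides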;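 note: plate controls were assay buffer wells for no effect and DAMGO maximal-effect wells for full effect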
TRPC4 ctr inh 2 = second check of whether TRPC6 modulators also affect mouse TRPC4. shares compounds with TRPC6 inhibitor. HEK293 TRPC4/mu-opioid, membrane potential dye fluorescence; stimulated with maximal-effect DAMGO. inhibition, % at 10 µM. 2,400 tested, 55% active. AID 488928;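 active = drop in membrane potential signal beyond 5 SD of the control wells in both duplicate plates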;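 note: TRPC4 counter screen for TRPC6 hits run under conditions tuned for TRPC6 not TRPC4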
TRPC6 inh conf = mouse TRPC6 channel inhibitors, confirmation, HEK293 cells, membrane potential dye, duplicate; shares compounds with TRPC6 inhibitor; 3,300 tested, 43% active; ACh-evoked depolarization; inhibition, % at 10 µM;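 active = fluorescence ratio falls more than 5 SD below the full-stimulation control mean, in both duplicate runs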;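 note: integrated fluorescence ratio of peak minus minimum over baseline after agonist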
TRPC6 act conf = mouse TRPC6 channel activators, confirmation, HEK293 cells, membrane potential dye, duplicate | shares compounds with TRPC6 inhibitor | activation, % at 10 µM | 2,800 tested, 11% active | HEK293-TRPC6 membrane potential dye fluorescence, FDSS;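 active = ratio signal rise beyond 5 SD above unstimulated control wells' mean, seen in both duplicate runs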;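 note: plate controls were buffer EC0 wells for no effect and acetylcholine ECmax response for full effect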
* = called active by the depositor; i = inactive; / = not tested or not shown. Most compounds without a hit are left out; they make up all but 2.3% or so of the library.

SMILES	TRPC6 inhibitor	TRPC4 block	TRPC4 potent	TRPC6 act	TRPC4 agonist	HEK293 MPD ctr-2	HEK293 MPD ctr 2-2	TRPC4/MOR mod	TRPC4 ctr inh 2	TRPC6 inh conf	TRPC6 act conf	others
CN1CCCc2cc(C=O)ccc21	-7.91*	i	i	i	i	/	/	/	/	i	i	TRPC4 sel inh 2=i;TRPC4 spec=-8.7%*;HEK293 MPD ctr 2-1=i;HEK293 MPD ctr-1=i
Cc1cc(NC2CCCCC2)n2c(n1)nc1ccccc12	-5.5*	i	i	i	i	i	i	i	i	i	i
CCOC(=O)C1CCN(C(=O)c2sc3ncnc(N4CCC(C)CC4)c3c2C)CC1	i	i	i	i	i	/	/	/	/	/	/
Cc1cc(C)n(CCC(=O)Nc2ccc3c(c2)OCCO3)n1	i	i	i	i	i	/	/	/	/	/	/
CN1CCC(N(C)S(=O)(=O)c2ccc(NC(=O)COc3cccc(C(F)(F)F)c3)cc2)CC1	i	i	i	i	i	/	/	/	/	/	/
Cc1nc(C)c(CCNC(=O)c2ccccc2)s1	-6.05*	i	i	i	i	i	i	i	i	i	i
CC(=O)Nc1ccc(S(=O)(=O)NCc2nc(-c3ccc(C)cc3)no2)cc1	i	i	i	i	i	/	/	/	/	/	/
COCCCNc1ccnc2c(Cl)cccc12	-8.98*	i	i	i	i	-287.0%*	i	-44.0%*	48.5%*	i	i
COc1ccc(C2C3=C(CC(C)(C)CC3=O)Oc3ncn(Cc4ccco4)c(=N)c32)cc1 (stereo not given)	-5.98*	i	i	i	i	110.0%*	i	i	43.5%*	i	/
Cc1c(C)n(C)c2ccc(C(=O)NCCCN3CCN(c4ccc(F)cc4)CC3)cc12	i	i	i	i	i	/	/	/	/	/	/
Cc1ccc(CNC(=O)c2cc3cc(Br)ccc3oc2=N)cc1	i	i	i	i	i	/	/	/	/	/	/
CCS(=O)(=O)c1ccc(O)c(NC(=O)Nc2ccc(C(C)(C)C)cc2)c1	i	i	i	i	i	/	/	/	/	/	/
CCOC(=O)c1cnc2c(ccc3ccccc32)c1NCCO	i	i	i	i	i	/	/	/	/	/	/
N#Cc1c(-n2cccc2/C=N/O)sc2c1CCCC2	-6.61*	i	i	i	i	/	/	/	/	60.0%*	/	TRPC4 sel inh 2=i;TRPC4 spec=20.3%*;HEK293 MPD ctr 2-1=-30.0%*;HEK293 MPD ctr-1=17.6%*
COc1ccc2c(n1)Sc1nc3ccccc3nc1N2	i	i	i	19.1*	i	210.5%*	i	105.5%*	i	i	i
Cc1ccc(C)c(OCCC(=O)OCC(=O)NCc2ccc(F)cc2)c1	i	i	i	i	i	/	/	/	/	/	/
COc1cc(CNC2CCCCCCC2)cc(Br)c1OCC#N	i	i	i	i	i	/	/	/	/	/	/
CC[n+]1c(/C=C(/C)SC)sc2ccccc21	-7.46*	i	i	i	i	-275.0%*	82.0%*	-48.5%*	52.5%*	67.0%*	i
CCc1ccccc1NS(=O)(=O)c1ccc2[nH]cc(C(=O)NCc3ccco3)c(=O)c2c1	-5*	i	i	i	i	i	i	i	i	i	i
Cc1sc2cc(-c3cccc([N+](=O)[O-])c3)c(-c3cccc([N+](=O)[O-])c3)c[n+]2c1C	-6.71*	i	i	i	i	-332.0%*	96.5%*	-54.0%*	66.5%*	73.5%*	i
CCN(CC)CCNc1nc2cc(OC)c(OC)cc2c2nc(-c3ccccc3)nn12	-11.5*	i	i	i	i	/	/	/	/	75.5%*	i	TRPC4 sel inh 2=38.5%*;TRPC4 spec=-32.7%*;HEK293 MPD ctr 2-1=32.0%*;HEK293 MPD ctr-1=-384.5%*
N=c1c2c(-c3ccccc3)c(-c3ccccc3)n(Cc3ccco3)c2ncn1CCO	-6.6*	i	i	i	i	123.0%*	i	16.5%*	80.5%*	43.0%*	/
CCOC(=O)c1nc2cc3n(c(CC(C)C)c-2c1C)CC(C)=C3C	-6.41*	i	i	i	i	-87.0%*	69.0%*	-20.0%*	54.0%*	49.0%*	i
COc1ccc(CNC(=O)C2CCCN2S(=O)(=O)c2ccc(F)cc2)cc1 (stereo not given)	i	i	i	i	i	/	/	/	/	/	/
